Non-standard residues stand in square brackets, D forms with d. Residues, ends and D or L forms follow the SMILES beside them. *: point of attachment. Desaminotyrosyl = O=C(CCc1ccc(O)cc1)*; NMeF = CN[C@@H](Cc1ccccc1)C(=O)O; Aib = CC(C)(N)C(=O)O; Ava = NCCCCC(=O)O; GABA = NCCCC(=O)O; βAla = NCCC(=O)O; Sar = CNCC(=O)O
Legend:
Format in all cases: functional, Mus musculus
[1] = Proliferative activity in osteoblastic MC3T3 E1 cell culture relative to OGP(10-14)
Outline: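 MC3T3 E1 osteoblastic cells were seeded at 2 × 10⁴ cells/well in RMEM with 10% FCS at 37 °C in CO₂/air. After 46 h in serum, they were washed, kept serum-free for 2 h, then switched to RMEM with 4% fatty-acid-free BSA, with or without peptide. The peptide was freshly dissolved at 10^-6 M, diluted, and preincubated for 30 min at 37 °C. The final concentration was 10^-13 M unless otherwise specified, with some dose-response runs.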

[2] = (§1) Proliferative activity in fibroblastic […] cell culture relative to OGP(10-14)
Outline: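 Mouse NIH 3T3 fibroblasts from confluent cultures were seeded at 2 × 10⁴ cells/well in RMEM with 10% FCS at 37 °C in CO₂/air for 46 h, then washed and held serum-free for 2 h. Medium was then replaced with RMEM containing 4% fatty-acid-free BSA, with or without peptide. The peptide was dissolved at 10^-6 M, diluted, and pre-warmed for 30 min at 37 °C. The final concentration was 10^-11 M unless otherwise stated.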

NIH3T3 = assay: as §1
Outline: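 NIH 3T3 fibroblasts from confluent cultures in RMEM with 10% FCS, seeded at 2 × 10⁴ cells/well, 37 °C in CO₂/air. They were kept 46 h in FCS medium, then 2 h serum-free. Medium was switched to 4% fatty-acid-free BSA RMEM ± peptide, 10^-11 M final, preincubated 30 min at 37 °C. Read-out was cell number in triplicate wells, converted to treated/control ratio against OGP(10-14) reference.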

Molecule | Relative potency [1] | Relative potency [2] | Relative potency (NIH3T3)
O=C1CNC(=O)[C@H](Cc2ccc(O)cc2)NC(=O)CNC(=O)[C@H](Cc2ccccc2)NC(=O)CN1 | 0.95 | 1.02 | –
O=C1CNC(=O)[C@@H](Cc2ccc(O)cc2)NC(=O)CNC(=O)[C@@H](Cc2ccccc2)NC(=O)CN1 | 1.03 | 1.16 | –
O=C1CNC(=O)[C@@H](Cc2ccccc2)NC(=O)CNC(=O)[C@@H](Cc2ccc(O)cc2)NC(=O)CN1 | 0.69 | 0.84 | –
O=C1CNC(=O)[C@H](Cc2ccccc2)NC(=O)CNC(=O)[C@H](Cc2ccc(O)cc2)NC(=O)CN1 | 0.79 | 1.12 | –
O=C(O)CNC(=O)CNC(=O)[C@H](Cc1ccccc1)NCCNC(=O)CCc1ccc(O)cc1 | 0.61 | 0.67 | –
O=C(O)CNCCNC(=O)[C@H](Cc1ccccc1)NC(=O)CNC(=O)CCc1ccc(O)cc1 | 0.78 | 0.8 | –
O=C(O)CNC(=O)CNC[C@H](Cc1ccccc1)NC(=O)CNC(=O)CCc1ccc(O)cc1 | 0.7 | 0.88 | –
O=C(O)CCCCNC(=O)[C@H](Cc1ccccc1)NC(=O)CNC(=O)CCc1ccc(O)cc1 | 0.78 | 0.88 | –
O=C(O)CNC(=O)CNC(=O)[C@H](Cc1ccccc1)NC(=O)CNCCCc1ccc(O)cc1 | 0.81 | 0.79 | –
N[C@H](CNCC(=O)N[C@@H](Cc1ccccc1)C(=O)NCC(=O)NCC(=O)O)Cc1ccc(O)cc1 | 0.92 | 0.87 | –
CN(CC(=O)O)C(=O)CNC(=O)[C@H](Cc1ccccc1)NC(=O)CNC(=O)CCc1ccc(O)cc1 (Desaminotyrosyl-GFG[Sar]-OH) | 0.16 | 0.14 | –
CN(CC(=O)NCC(=O)O)C(=O)[C@H](Cc1ccccc1)NC(=O)CNC(=O)CCc1ccc(O)cc1 (Desaminotyrosyl-GF[Sar]G-OH) | 0.15 | 0.11 | –
CN(C(=O)CNC(=O)CCc1ccc(O)cc1)[C@@H](Cc1ccccc1)C(=O)NCC(=O)NCC(=O)O (Desaminotyrosyl-G[NMeF]GG-OH) | 0.52 | 0.67 | –
CN(CC(=O)N[C@@H](Cc1ccccc1)C(=O)NCC(=O)NCC(=O)O)C(=O)CCc1ccc(O)cc1 (Desaminotyrosyl-[Sar]FGG-OH) | 0.31 | 0.39 | –
O=C(O)C[C@@H]1NC(=O)CNC(=O)[C@H](Cc2ccccc2)NC(=O)CNC(=O)[C@H](Cc2ccc(O)cc2)NC1=O (cyclo(DYGFG)) | 0.14 | 0.11 | –
O=C1CNC(=O)CNC(=O)[C@H](Cc2ccccc2)NC(=O)CNC(=O)[C@H](Cc2ccc(O)cc2)NC(=O)CN1 (cyclo(FGGGYG)) | 0.26 | 0.2 | –
O=C1CNC(=O)[C@H](Cc2ccccc2)NC(=O)[C@@H]2CCCN2C(=O)[C@H](Cc2ccc(O)cc2)NC(=O)CN1 (cyclo(FGGYP)) | 0.99 | 0.9 | –
O=C1CNC(=O)CNC(=O)[C@H](Cc2ccccc2)NC(=O)CNC(=O)[C@H](Cc2ccc(O)cc2)NC(=O)CCCN1 (cyclo(FGG[GABA]YG)) | 0.2 | 0.22 | –
O=C1CNC(=O)CNC(=O)[C@H](Cc2ccccc2)NC(=O)CNC(=O)[C@H](Cc2ccc(O)cc2)NC(=O)CCN1 (cyclo(FGG[βAla]YG)) | 0.36 | 0.37 | –
O=C1CNC(=O)[C@H](Cc2ccccc2)NC(=O)CNC(=O)[C@H](Cc2ccc(O)cc2)N1 (cyclo(FGYG)) | 0.35 | 0.43 | –
CC1(C)NC(=O)[C@H](Cc2ccc(O)cc2)NC(=O)CNC(=O)CNC(=O)[C@H](Cc2ccccc2)NC1=O (cyclo([Aib]FGGY)) | 0.19 | 0.31 | –
O=C1CNC(=O)CNC(=O)[C@H](Cc2ccccc2)NC(=O)CNC(=O)[C@H](Cc2ccc(O)cc2)NC(=O)CCCCN1 (cyclo([Ava]YGFGG)) | 0.14 | 0.18 | –
H-GGFGY-OH | 0.71 | 0.82 | –
H-YGFGG-OH | 1 | – | 1
H-YPFGG-OH | 0.89 | 0.96 | –
